Assay results taken from ChEMBL document CHEMBL1926651, “Design, synthesis, antiviral and cytostatic evaluation of novel isoxazolidine nucleotide analogues with a 1,2,3-triazole linker” (Eur J Med Chem, 2012).
Activity calls are given as the source filed them. No cut-off for these calls is given here.

Key:
Human alphaherpesvirus 3 [1] = assay: Antiviral activity against thymidine kinase-positive Varicella Zoster virus Oka infected in human HEL cells assessed as inhibition of viral plaque formation at 250 uM; format: functional, cell-based; settings: strain Oka vaccine
[2] = test system: Vesicular stomatitis virus; assay: Antiviral activity against Vesicular stomatitis virus infected in human Hela cells assessed as inhibition of viral plaque formation at 250 uM; format: functional, organism-based
Coxsackievirus B4 [3] = assay: Antiviral activity against Coxsackievirus B4 infected in african green monkey Vero cells assessed as inhibition of viral plaque formation at 250 uM; format: functional, organism-based
Procedure, shortened: (§1)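 Confluent host cell monolayers were inoculated with 100 CCID50 of virus in the presence of test compound at serial dilutions (250, 50, 10, … μM). Viral cytopathicity was scored once it reached completion in untreated virus-infected controls.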

Vaccinia virus = assay: Antiviral activity against Vaccinia virus infected in human HEL cells assessed as inhibition of viral plaque formation at 250 uM; format: functional, organism-based; settings: Orthopoxvirus vaccinia; procedure, shortened: as §1
Human alphaherpesvirus 1 [4] = assay: Antiviral activity against Herpes simplex virus 1 KOS infected in human HEL cells assessed as inhibition of viral plaque formation at 250 uM; format: functional, organism-based; procedure, shortened: as §1
Human respirovirus 3 = assay: Antiviral activity against Parainfluenza-3 virus infected in african green monkey Vero cells assessed as inhibition of viral plaque formation at 250 uM; format: functional, organism-based; procedure, shortened: as §1
[5] = test system: Human immunodeficiency virus 2; assay: Antiviral activity against Human immunodeficiency virus 2 infected in human CEM cells assessed as inhibition of virus-induced giant cell formation after 4 days by microscopic analysis; format: functional, organism-based; settings: CCRF-CEM
Procedure, shortened: (§2)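 CEM cells at about 3 × 10⁵ cells/cm³ were infected with 100 CCID50/mL of HIV-1(IIIB) or HIV-2(ROD), then seeded into wells holding test compound dilutions. After 4 days at 37 °C, virus-induced giant cell formation was scored microscopically.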

[6] = test system: Human immunodeficiency virus 1; assay: Antiviral activity against Human immunodeficiency virus 1 infected in human CEM cells assessed as inhibition of virus-induced giant cell formation after 4 days by microscopic analysis; format: functional, organism-based; settings: CCRF-CEM; procedure, shortened: as §2
Human betaherpesvirus 5 [7] = assay: Antiviral activity against Human cytomegalovirus AD169 infected in human HEL cells assessed as inhibition of viral plaque formation at 250 uM; format: functional, organism-based
HEL = assay: Cytotoxicity against human HEL cells 3 days by coulter counting; format: functional; settings: 72 h
Procedure, shortened: (§3)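 Cells were suspended at 300,000–500,000 cells/mL and added 1:1 to compound dilutions. Incubation was at 37 °C, 2 days for L1210 and 3 days for CEM, HeLa and HEL. Cells were counted with a Coulter counter. CC50 is the concentration inhibiting cell proliferation by 50%.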

Sindbis virus = assay: Antiviral activity against Sindbis virus infected in african green monkey Vero cells assessed as inhibition of viral plaque formation at 250 uM; format: functional, organism-based; procedure, shortened: as §1
[8] = test system: Respiratory syncytial virus; assay: Antiviral activity against Respiratory syncytial virus infected in human HeLa cells assessed as inhibition of viral plaque formation at 250 uM; format: functional, organism-based; procedure, shortened: as §1
HeLa = assay: Cytotoxicity against human HeLa cells 3 days by coulter counting; format: functional; settings: 72 h; procedure, shortened: as §3
Coxsackievirus B4 [9] = assay: Antiviral activity against Coxsackievirus B4 infected in human HeLa cells assessed as inhibition of viral plaque formation at 250 uM; format: functional, organism-based; procedure, shortened: as §1
[10] = test system: Mammalian orthoreovirus 1; assay: Antiviral activity against Reovirus-1 infected in african green monkey Vero cells assessed as inhibition of viral plaque formation at 250 uM; format: functional, organism-based; procedure, shortened: as §1
Human alphaherpesvirus 2 = assay: Antiviral activity against Herpes simplex virus 2 G infected in human HEL cells assessed as inhibition of viral plaque formation at 250 uM; format: functional, organism-based; settings: strain G
Feline coronavirus = assay: Antiviral activity against Feline coronavirus infected in CrFK cells assessed as inhibition of viral plaque formation at 250 uM; format: functional, organism-based; procedure, shortened: as §1
Human betaherpesvirus 5 [11] = assay: Antiviral activity against Human cytomegalovirus Davis infected in human HEL cells assessed as inhibition of viral plaque formation at 250 uM; format: functional, organism-based
Human alphaherpesvirus 3 [12] = assay: Antiviral activity against thymidine kinase-deficient Varicella Zoster virus 07/1 infected in human HEL cells assessed as inhibition of viral plaque formation at 250 uM; format: functional, organism-based
Punta Toro virus = assay: Antiviral activity against Punta Toro virus infected in african green monkey Vero cells assessed as inhibition of viral plaque formation at 250 uM; format: functional, organism-based
Felid alphaherpesvirus 1 = assay: Antiviral activity against Felid herpesvirus 1 infected in CrFK cells assessed as inhibition of viral plaque formation at 250 uM; format: functional, organism-based; procedure, shortened: as §1
Human alphaherpesvirus 1 [13] = assay: Antiviral activity against thymidine kinase-deficient acv-resistant Herpes simplex virus 1 KOS infected in human HEL cells assessed as inhibition of viral plaque formation at 250 uM; format: functional, organism-based
L1210 = assay: Cytotoxicity against mouse L1210 cells 2 days by coulter counting; format: functional; settings: L1210, 48 h; procedure, shortened: as §3
[14] = test system: Vesicular stomatitis virus; assay: Antiviral activity against Vesicular stomatitis virus infected in human HEL cells assessed as inhibition of viral plaque formation at 250 uM; format: functional, organism-based; procedure, shortened: as §1
CCRF-CEM = assay: Cytotoxicity against human CEM cells 3 days by coulter counting; format: functional; settings: 72 h; procedure, shortened: as §3

Row | Structure (SMILES) | Activity (Human alphaherpesvirus 3 [1]) | Activity [2] | Activity (Coxsackievirus B4 [3]) | Activity (Vaccinia virus) | Activity (Human alphaherpesvirus 1 [4]) | Activity (Human respirovirus 3) | Activity [5] | Activity [6] | Activity (Human betaherpesvirus 5 [7]) | CC50 (HEL) [µM] | Activity (Sindbis virus) | Activity [8] | CC50 (HeLa) [µM] | Activity (Coxsackievirus B4 [9]) | Activity [10] | Activity (Human alphaherpesvirus 2) | Activity (Feline coronavirus) | Activity (Human betaherpesvirus 5 [11]) | Activity (Human alphaherpesvirus 3 [12]) | Activity (Punta Toro virus) | further results
1 | CCOP(=O)(OCC)[C@@H]1C[C@@H](n2cc(Cn3cc(C)c(=O)[nH]c3=O)nn2)ON1C (relative stereo) | inactive | inactive | inactive | inactive | inactive | inactive | inactive | inactive | inactive | > 100 | inactive | inactive | > 250 | inactive | inactive | inactive | inactive | inactive | inactive | inactive | Activity (Felid alphaherpesvirus 1): inactive; Activity (Human alphaherpesvirus 1 [13]): inactive; CC50 (L1210): ≥ 250 µM; Activity [14]: inactive; CC50 (CCRF-CEM): > 250 µM
2 | CCOP(=O)(OCC)[C@@H]1C[C@@H](n2cc(C(=O)OC)nn2)ON1C (relative stereo) | inactive | inactive | inactive | inactive | inactive | inactive | inactive | inactive | inactive | > 100 | inactive | inactive | > 250 | inactive | inactive | inactive | inactive | inactive | inactive | inactive | Activity (Felid alphaherpesvirus 1): inactive; Activity (Human alphaherpesvirus 1 [13]): inactive; CC50 (L1210): 191 µM; Activity [14]: inactive; CC50 (CCRF-CEM): > 250 µM
3 | CCOP(=O)(OCC)[C@@H]1C[C@@H](n2cc(Cn3ccc(=O)[nH]c3=O)nn2)ON1C (relative stereo) | inactive | inactive | inactive | inactive | inactive | inactive | inactive | inactive | inactive | > 100 | inactive | inactive | ≥ 250 | inactive | inactive | inactive | inactive | inactive | inactive | inactive | Activity (Felid alphaherpesvirus 1): inactive; Activity (Human alphaherpesvirus 1 [13]): inactive; CC50 (L1210): > 250 µM; Activity [14]: inactive; CC50 (CCRF-CEM): > 250 µM
4 | CCOP(=O)(OCC)[C@@H]1C[C@@H](n2cc(Cn3cnc4c(N)ncnc43)nn2)ON1C (racemic) | inactive | inactive | inactive | inactive | inactive | inactive | inactive | inactive | inactive | > 100 | inactive | inactive | > 250 | inactive | inactive | inactive | inactive | inactive | inactive | inactive | Activity (Felid alphaherpesvirus 1): inactive; Activity (Human alphaherpesvirus 1 [13]): inactive; CC50 (L1210): 140 µM; Activity [14]: inactive; CC50 (CCRF-CEM): > 250 µM
